Laboratory results published in article PMC5361409 (Bioorganic & medicinal chemistry letters, 2016).
“Also recorded” adds a separate entry of the source.

Columns and labels:
[1] = Intrinsic clearance in rat liver microsomes; type: in vitro ADME
[2] = Intrinsic clearance in human liver microsomes; type: in vitro ADME; conditions: for CLint scaled: human, liver microsomes; for predicted clearance: predicted from CLINT in liver microsomes (rat and human), in words
D1 = D1 (Homo sapiens, UniProt P21728); test: Dopamine receptor selectivity, radioligand binding at EuroFins: D1; conditions: read-out: % inhibition at 10 µM D1 (%)
In short: (§1)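 Contract radioligand binding screen against the indicated human dopamine receptor subtype. Each test compound was run in duplicate, and the read-out is percent inhibition of specific radioligand binding.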

D5 = D5 (Homo sapiens, UniProt P21918); test: Dopamine receptor selectivity, radioligand binding at EuroFins: D5; conditions: read-out: % inhibition at 10 µM D5 (%)
In short: as §1

D3 = D3 (Homo sapiens, UniProt P35462); test: Dopamine receptor selectivity, radioligand binding at EuroFins: D3; conditions: read-out: % inhibition at 10 µM D3 (%)
In short: as §1

[3] = system: other dopamine receptors (D1, D2L, D2S, D3, and D5); test: Selectivity against the other dopamine receptors; type: binding; conditions: for selectivity against all of the dopamine receptors tested: in words
[4] = Metabolic soft-spot experiment in human liver microsomes; type: in vitro ADME
[5] = Metabolic soft-spot experiment in rat liver microsomes; type: in vitro ADME
[6] = molecular target: T1, dopamine D4 receptor (D4R) (Homo sapiens, UniProt P21917); test: D4 radioligand binding assay using Spiperone at EuroFins; conditions: run in duplicate
T1 sequence (P21917 1-419): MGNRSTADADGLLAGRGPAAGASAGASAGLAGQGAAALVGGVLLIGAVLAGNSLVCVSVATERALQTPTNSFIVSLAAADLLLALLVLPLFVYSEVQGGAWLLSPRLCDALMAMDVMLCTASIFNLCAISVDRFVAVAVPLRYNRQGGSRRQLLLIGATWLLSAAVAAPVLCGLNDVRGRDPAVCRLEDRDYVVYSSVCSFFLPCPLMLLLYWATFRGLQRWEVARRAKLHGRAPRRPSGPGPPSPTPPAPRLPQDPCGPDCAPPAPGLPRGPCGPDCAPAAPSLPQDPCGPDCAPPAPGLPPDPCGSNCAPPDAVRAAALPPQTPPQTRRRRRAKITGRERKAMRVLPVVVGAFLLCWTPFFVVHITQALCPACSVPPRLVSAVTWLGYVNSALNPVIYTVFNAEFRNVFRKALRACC

[7] = in the presence of NADPH, in words

Sequence of D5 (P21918 whole entry): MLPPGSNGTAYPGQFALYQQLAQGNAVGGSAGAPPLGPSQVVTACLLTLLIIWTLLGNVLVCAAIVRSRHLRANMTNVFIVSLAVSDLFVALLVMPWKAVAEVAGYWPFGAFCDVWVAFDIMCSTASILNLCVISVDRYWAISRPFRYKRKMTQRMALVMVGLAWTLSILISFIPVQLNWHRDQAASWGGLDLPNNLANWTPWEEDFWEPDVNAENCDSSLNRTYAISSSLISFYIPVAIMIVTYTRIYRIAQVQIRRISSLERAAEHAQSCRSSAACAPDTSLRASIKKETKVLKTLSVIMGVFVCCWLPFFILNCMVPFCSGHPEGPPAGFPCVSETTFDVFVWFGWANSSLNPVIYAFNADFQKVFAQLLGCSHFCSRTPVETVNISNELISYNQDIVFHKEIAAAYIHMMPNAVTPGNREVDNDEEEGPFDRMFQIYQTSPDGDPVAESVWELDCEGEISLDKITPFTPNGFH
Sequence of D1 (P21728 whole entry): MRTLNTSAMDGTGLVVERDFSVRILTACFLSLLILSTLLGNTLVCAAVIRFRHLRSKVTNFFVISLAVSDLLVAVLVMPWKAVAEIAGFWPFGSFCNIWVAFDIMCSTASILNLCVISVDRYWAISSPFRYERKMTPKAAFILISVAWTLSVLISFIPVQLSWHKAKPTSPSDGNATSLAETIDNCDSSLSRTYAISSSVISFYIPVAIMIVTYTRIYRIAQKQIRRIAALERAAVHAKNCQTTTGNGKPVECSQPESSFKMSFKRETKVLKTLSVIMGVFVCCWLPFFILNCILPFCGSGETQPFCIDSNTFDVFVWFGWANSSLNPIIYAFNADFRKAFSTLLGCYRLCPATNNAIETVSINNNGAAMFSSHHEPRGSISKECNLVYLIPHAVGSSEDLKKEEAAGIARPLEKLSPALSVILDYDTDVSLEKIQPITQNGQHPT
Sequence of D3 (P35462 whole entry): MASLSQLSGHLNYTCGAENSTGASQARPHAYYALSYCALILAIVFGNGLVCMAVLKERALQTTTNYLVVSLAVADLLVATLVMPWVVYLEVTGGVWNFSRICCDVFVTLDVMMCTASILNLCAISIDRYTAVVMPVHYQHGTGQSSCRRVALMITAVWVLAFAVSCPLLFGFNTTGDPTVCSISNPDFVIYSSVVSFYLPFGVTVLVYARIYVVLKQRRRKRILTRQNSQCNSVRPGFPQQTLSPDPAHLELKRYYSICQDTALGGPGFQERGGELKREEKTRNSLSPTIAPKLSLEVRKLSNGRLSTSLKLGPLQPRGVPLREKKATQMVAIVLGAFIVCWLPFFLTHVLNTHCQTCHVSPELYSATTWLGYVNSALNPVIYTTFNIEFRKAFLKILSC

| SMILES | CLint scaled [1] | CLint scaled [2] | inhibition at 10 µM (D1) | inhibition at 10 µM (D5) | inhibition at 10 µM (D3) | also measured |
| --- | --- | --- | --- | --- | --- | --- |
| Clc1ccc(CN2CCO[C@H](COc3ccccc3)C2)cc1 [Compound 4a] | 4520 mL/min/kg | 147 mL/min/kg |  |  |  |  |
| Clc1ccc2c(CN3CCO[C@H](COc4ccccc4)C3)c[nH]c2c1 [Compound 4aa] | 614 mL/min/kg | 46.7 mL/min/kg |  |  |  |  |
| Cc1ccc(CN2CCO[C@H](COc3ccccc3)C2)cc1C [Compound 4b] |  |  | < 50% | < 50% | < 50% |  |
| COc1ccc2c(CN3CCO[C@H](COc4ccccc4)C3)c[nH]c2c1 [Compound 4dd] | 184 mL/min/kg | 31.6 mL/min/kg |  |  |  |  |
| Fc1ccc2c(CN3CCO[C@H](COc4ccccc4)C3)c[nH]c2c1 [Compound 4ee] | 1690 mL/min/kg | 71.1 mL/min/kg |  |  |  |  |
| Fc1cc(CN2CCO[C@H](COc3ccccc3)C2)ccc1Cl [Compound 4g] | 251 mL/min/kg | 65.3 mL/min/kg |  |  |  | predicted clearance [2]: moderate |
| Clc1ccc(CN2CCO[C@H](COc3ccccc3)C2)cc1Cl [Compound 4i] | 621 mL/min/kg | 50.5 mL/min/kg |  |  |  |  |
| Fc1cc(CN2CCO[C@H](COc3ccccc3)C2)ccc1C(F)(F)F [Compound 4j] | 247 mL/min/kg | 50.5 mL/min/kg |  |  |  |  |
| COc1ccc(CN2CCO[C@H](COc3ccccc3)C2)cc1F [Compound 4l] | 2130 mL/min/kg | 71.9 mL/min/kg |  |  |  |  |
| COc1ccc(CN2CCO[C@H](COc3ccccc3)C2)cc1Cl [Compound 4n] | 1600 mL/min/kg | 78.7 mL/min/kg | < 50% | < 50% | < 50% |  |
| COc1cc(CN2CCO[C@H](COc3ccccc3)C2)ccc1Cl [Compound 4p] | 1500 mL/min/kg | 79.7 mL/min/kg |  |  |  |  |
| c1ccc(OC[C@@H]2CN(Cc3cn4ccccc4n3)CCO2)cc1 [Compound 4t] | 154 mL/min/kg | 17.3 mL/min/kg |  |  |  | predicted clearance [2]: moderate |
| c1ccc(OC[C@@H]2CN(Cc3ncn4ccccc34)CCO2)cc1 [Compound 4u] |  |  | < 50% | < 50% | < 50% |  |
| c1ccc(OC[C@@H]2CN(Cc3n[nH]c4ccccc34)CCO2)cc1 [Compound 4v] |  |  | < 50% | < 50% | < 50% |  |
| Cn1ncc2cc(CN3CCO[C@H](COc4ccccc4)C3)ccc21 [Compound 4y] | 433 mL/min/kg | 60.5 mL/min/kg |  |  |  |  |
| c1ccc(OC[C@@H]2CN(Cc3ccc4[nH]ccc4c3)CCO2)cc1 [Compound 4z] | 3140 mL/min/kg | 135 mL/min/kg |  |  |  |  |
| Clc1ccc(CN2CCO[C@H](CSc3ccccc3)C2)cc1 [Compound 5aa] | 3220 mL/min/kg | 122 mL/min/kg | < 50% | < 50% | < 50% | selectivity for D4 over the other dopamine receptors [3]: > 1000 fold; selectivity against all of the dopamine receptors tested [3]: completely selective |
| Cc1ccc(CN2CCO[C@H](CSc3ccccc3)C2)cc1C [Compound 5bb] | 6440 mL/min/kg | 366 mL/min/kg | < 50% | < 50% | < 50% | selectivity for D4 over the other dopamine receptors [3]: > 1000 fold; selectivity against all of the dopamine receptors tested [3]: completely selective |
| COc1ccc(CN2CCO[C@H](COc3cccc(F)c3)C2)cc1Cl [Compound 5m] | 1500 mL/min/kg | 93 mL/min/kg | < 50% | < 50% | < 50% |  |
| COc1cc(CN2CCO[C@H](COc3cccc(F)c3)C2)ccc1Cl [Compound 5n] | 1770 mL/min/kg | 68.9 mL/min/kg | < 50% | < 50% | < 50% |  |
| Fc1ccc2c(CN3CCO[C@H](COc4cccc(F)n4)C3)c[nH]c2c1 [Compound 5u] | 4010 mL/min/kg | 101 mL/min/kg | < 50% | < 50% | < 50% | selectivity against all of the dopamine receptors tested [3]: fully selective |
| Fc1ccc2c(CN3CCO[C@H](COc4cccc(Cl)n4)C3)c[nH]c2c1 [Compound 5y, (S)-2-(((6-chloropyridin-2-yl)oxy)methyl)-4-((6-fluoro-1H-indol-3-yl)methyl)morpholine] | 4200 mL/min/kg | 230 mL/min/kg | < 50% | < 50% | < 50% | selectivity for D4 over the other dopamine receptors [3]: > 1000 fold; selectivity against all of the dopamine receptors tested [3]: fully selective; also recorded: completely selective; major metabolite in human microsomes ([4]; Compound A = N-dealkylation): Compound A; extent of metabolism in human liver microsomes [4, 7]: highly metabolized; major metabolite in rat microsomes ([5]; Compound B = N-dealkylation + oxidation): Compound B; extent of metabolism in rat liver microsomes [5, 7]: highly metabolized |
| Clc1ccc(CN2CCO[C@H](COc3cccc(Cl)n3)C2)cc1 [Compound 5z] | 5310 mL/min/kg | 98.2 mL/min/kg |  |  |  |  |
| Clc1ccc(CN2CCO[C@H](CCc3ccccc3)C2)cc1 [ML398] |  |  |  |  |  | IC50 [6]: 130 nM; Ki [6]: 36 nM |
